Bioassay records as filed in PubChem.
Hits are enriched below; roughly 1.7% of the tested compounds scored in any of these assays.
TPT1 inh: C. albicans TPT1 enzyme inhibition | 300,000 tested, 0.81% active | inhibition, % at 5 µM | recombinant caTPT1, FP RNA substrate dephosphorylation | AID 1962;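 active = inhibition above the mean of all tested compounds plus 3 SD, set per screening campaign, cut at about 24% in these data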;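 also: plate controls were DMSO alone for no effect and ferristatin control at 100 nM for full effect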
IDE inh: inhibitors of human insulin-degrading enzyme in cells; inhibition, % at 5.59 µM; HEK cells, FAbetaB cleavage, fluorescence polarization; 320,000 tested, 0.41% active; P14735;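 active = percent inhibition above the average of all tested compounds plus 3 SD, set per screening campaign, cut at about 16% in these data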;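 also: IDE supplied by intact live HEK cells; FP after avidin binding of uncleaved biotin substrate so inhibition keeps polarization high; 0% = DMSO wells and 100% = 60 µM reference IDE inhibitor Ii1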
IDE cell activ: activators of human insulin-degrading enzyme in cells; 340,000 tested, 0.073% active; activation, % at 5.96 µM; P14735; HEK cells, FAbeta-B cleavage, fluorescence polarization; 0% vehicle, 100% cell-free pure enzyme wells; AID 493087;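 active = activation above the mean of all tested compounds plus 3 SD, set per screening campaign, cut at about 17% in these data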
Rpn11 inh: blocks the human proteasome subunit Rpn11; human 26S proteasome, Ub4-pepOG fluorescence polarization; 20S core pre-blocked with epoxomicin; AID 588493; O00487; 360,000 tested, 0.59% active; calls only at 20 µM;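 active = inhibition at 20 µM, scaled to each plate's controls, above about 33%, limit read from the data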
HNF4A DNA FP: change in binding of human HNF4 alpha to DNA | P41235 | HNF4a-FITC DNA binding, fluorescence polarization, 1 h | activity change, % at 10 µM | 360,000 tested, 0.3% active | AID 1224865; in the data active = activity change above about 30%, passing the limit was not always enough
CSN inh: blocks human CSN-mediated cullin deneddylation | Q92905 | Purified CSN, SCF-Nedd8-OG deneddylation, fluorescence polarization | inhibition, % at 12.5 µM | 360,000 tested, 0.38% active;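 active = pattern-corrected inhibition above about 35%, with an unprinted fluorescence ratio check between 0.5 and 1.5, limit read from the data, passing the limit was not always enough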;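 also: 0% = enzyme with substrate and 100% = substrate without enzyme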
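Assay system: purified human Csn5 enzyme expressed in HEK293T cells; Input: 0.24 nM Csn5 enzyme, final concentration; Reagent: 10 nM SCFSkp2-Nedd8OG; Compound dosing: 12.5 µM single point; Times: reaction 90 min, room temperature; Technique: fluorescence polarization readout.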
Rpn11 inh conf: confirmation of human proteasome Rpn11 inhibitors | shares compounds with Rpn11 inh | purified human 26S proteasome, Ub4-pepOG fluorescence polarization; proteasome pretreated with epoxomicin | inhibition, % at 20 µM | 1,900 tested, 29% active | AID 602318
MMP-2 counter-1: blocks human MMP-2, flagging nonselective RPN11 hits. shares compounds with Rpn11 inh. recombinant MMP-2, FRET peptide cleavage fluorescence. inhibition, % at 20 µM. 1,900 tested, 4% active. AID 602330;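 also: human MMP-2 activated beforehand with APMA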
Thrombin FP: blocks bovine thrombin, flagging nonselective RPN11 hits; shares compounds with Rpn11 inh; bovine thrombin cleavage of Ub4-pepOG, fluorescence polarization; inhibition, % at 20 µM; 1,900 tested, 13% active;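 active = mean inhibition at least 40% at 20 µM, or signal 3 deviations below plate average, so some actives read negative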;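 also: plate controls were thrombin with DMSO for no effect and buffer wells lacking thrombin for full effect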
CSN deneddyl val: Csn5 (human) deneddylation inhibition, single-concentration validation; shares compounds with CSN inh; Csn5 deneddylation of SCF-Nedd8OG, fluorescence polarization, 90 min; inhibition, % at 16.6 µM; 540 tested, 62% active; in the data active = inhibition above about 50%;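 also: 0% = DMSO with enzyme and 100% = no enzyme wells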
MMP-2 counter-2: blocks human MMP-2 in a CSN deneddylation counter-screen | shares compounds with CSN inh | recombinant MMP-2, FRET substrate fluorescence, 60 min | 540 tested, 33% active | AID 720655 | inhibition, % at 16.6 µM;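 active = corrected plate-normalized z-score of 5 or more, or -5 or less, or inhibition of 15% or more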;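 also: plate controls were DMSO wells with enzyme for no effect and buffer wells lacking MMP-2 for full effect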
Thrombin cntr: counter-screen for CSN deneddylation inhibitors: bovine thrombin inhibition; shares compounds with CSN inh; bovine thrombin cleavage of Ub4-pepOG, fluorescence polarization; inhibition, % at 16.6 µM; 540 tested, 49% active; AID 720656;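 active = inhibition at or above a set limit, with a fluorescence interference ratio between 0.5 and a set maximum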
The depositor's hits bear a star; i = inactive; nt = no result given; + = active, no number; ! = not active in a repeat. Rule as the data show it, unless noted: active = inhibition above about 40%; inactive = the rest.

SMILES	TPT1 inh	IDE inh	IDE cell activ	Rpn11 inh	HNF4A DNA FP	CSN inh	Rpn11 inh conf	MMP-2 counter-1	Thrombin FP	others
Cc1ccc(C(=O)/C=C/c2cn(CN3CCN(C)CC3)c3ccccc23)cc1	12	5	-5	i	5	2	nt	nt	nt
Cc1cc(C)cc(NC(=O)C(OC(=O)c2ccc(NC(=O)CC#N)cc2)c2ccccc2)c1 (configuration not stated)	11	-1	4	+	12	6	25	-20	17
CCn1ccnc1CNC(=O)C1CCC(=O)N(Cc2ccccc2F)C1 (configuration not stated)	-2	6	4	i	-1	4	nt	nt	nt
COc1ccc(OC)c(S(=O)(=O)N2CCC(C(=O)Nc3cccc(C)c3C)CC2)c1	-3	-5	2	i	-2	1	nt	nt	nt
Cc1ccc(NC(=O)N/C=C/c2ccco2)c(C)c1	23	-1	3	i	1	8	nt	nt	nt
CC(C)Cc1cc(-c2ccco2)c(C#N)c(N)n1	-4	-3	5	+	6	19	-6	-9	-6
COc1ccc(C2CC(c3ccc(C)o3)=NN2C(C)=O)cc1 (configuration not stated)	-1	-9	-4	i	0	-3	nt	nt	nt
CC1CCCN(c2ccc([N+](=O)[O-])s2)C1 (configuration not stated)	nt	nt	-4	+	26	19	39	-38	30
CCCc1nc2c3ccccc3ccn2c1Cc1ccc(C)cc1	nt	nt	nt	+	8	11	35	25	19
C=CCn1c(N)cc(=O)nc1SCC(=O)Nc1ccc(C(=O)OC)cc1	-2	4	0	i	1	-1	nt	nt	nt
CCCCCCCCCCCCCCCC[n+]1ccc(C(N)=O)cc1	1	-14	8	+	15	3	15	-10	-18
Cc1ccc(CS(=O)Cc2ccc(C(=O)NCc3cccs3)o2)cc1 (configuration not stated)	-3	5	4	+	4	-1	-10	-1	-18
COC(=O)c1c(NC(=O)COC(=O)c2ccc(NC(=O)CC#N)cc2)sc2c1CCCCC2	17	2	1	+	-4	57*	106*	19	33	CSN deneddyl val=42;MMP-2 counter-2=7;Thrombin cntr=13
O=C1C2C3C=CC(C4CC34)C2C(=O)N1/N=C/c1ccc(-c2cccc([N+](=O)[O-])c2)o1 (configuration not stated)	-1	5	2	i	-1	1	nt	nt	nt
COCCCNc1nc(N)c([N+](=O)[O-])c(NC2CCCCC2)n1	-1	4	1	i	4	1	nt	nt	nt
Cc1ccc(N(CC(=O)N2CCc3ccccc32)C2=NC(=O)CS2)cc1	1	1	2	i	0	-2	nt	nt	nt
Cc1nc(SCc2nc3cc(Cl)c(F)cc3[nH]2)c2oc3ccccc3c2n1	nt	7	-8	+	6	36*	64*	-7	36	CSN deneddyl val=86*;MMP-2 counter-2=-4;Thrombin cntr=14
CCN1CCN(Cc2ccc(NC(=O)c3cc(NC(=O)c4cncc(-c5ccc(C#N)cc5)c4)cc(OC)c3)cc2C(F)(F)F)CC1	0	10	5	+	45*!	138*!	56*	-44	60*	CSN deneddyl val=-74;MMP-2 counter-2=17*;Thrombin cntr=5
CCOC(=O)C1=C(C)N=c2sc(=Cc3cc(Cl)c(OCC(=O)O)c(Cl)c3)c(=O)n2C1c1cccc(OC)c1 (configuration not stated)	nt	nt	nt	nt	97*	64*	nt	nt	nt	CSN deneddyl val=17;MMP-2 counter-2=2;Thrombin cntr=49*
C[C@@H]1CN([C@H](C)CO)C(=O)c2c(c3ccccc3n2C)-c2ccccc2CO[C@H]1CN(C)C(=O)CCC(F)(F)F	nt	nt	nt	i	-2	3	nt	nt	nt
O=C(Nc1ccccc1F)c1cc(S(=O)(=O)N2CCOCC2)ccc1N1CCOCC1	nt	nt	5	i	-3	-1	nt	nt	nt
Cn1c(=O)c2cc(S(=O)(=O)NC(C(=O)Nc3cccc(F)c3)c3ccccc3)ccc2n(C)c1=O (configuration not stated)	0	3	4	+	-3	-2	72*	-32	-16
COc1ccc(OC)c(N(CC(=O)N2CCCCC2)S(=O)(=O)c2ccc(OC)c(OC)c2)c1	-4	-3	-3	i	-2	-1	nt	nt	nt
Cc1cccc2cc(C#N)c(SCC#N)nc12	-1	-2	-3	i	-1	2	nt	nt	nt
Cc1cc2nc(CO)[nH]c2cc1C	-2	2	2	i	4	1	nt	nt	nt
SMILES	TPT1 inh	IDE inh	IDE cell activ	Rpn11 inh	HNF4A DNA FP	CSN inh	Rpn11 inh conf	MMP-2 counter-1	Thrombin FP	others
CCOC(=O)N1CCC(NC(=O)c2oc3c(C)c(C)ccc3c2C)CC1	1	-6	1	i	0	2	nt	nt	nt
COc1ccc(CCn2c(N)c(C(=O)NCc3ccco3)c3nc4ccccc4nc32)cc1OC	23	4	3	+	9	38*	-8	4	-9	CSN deneddyl val=96*;MMP-2 counter-2=5;Thrombin cntr=-15
CC(=O)NCCC(=O)Nc1ccc(F)cc1C	-1	-3	3	+	22	-2	-11	-46	0
CC(C)N(Cc1ccccc1)S(=O)(=O)c1ccc(-n2cccn2)cc1	nt	nt	nt	i	-3	-5	nt	nt	nt
CC(C)N=C1NN=C(c2cccs2)CS1	-1	-1	4	i	3	5	nt	nt	nt
O=C(N/N=C/c1ccccn1)c1cc(-c2ccc3ccccc3c2)n[nH]1	0	6	-2	+	0	41*	85*	-7	58*	MMP-2 counter-2=20*;Thrombin cntr=17*
O=C(Cc1ccccc1)N1CCC(C(=O)N2CCN(c3ccc(F)cc3)CC2)CC1	3	-3	3	i	0	-5	nt	nt	nt
O=C(Nc1cccc(-c2nc3ccccc3[nH]2)c1)c1cccc(NC(=O)c2ccco2)c1	0	10	-10	i	17	57*	nt	nt	nt	CSN deneddyl val=25;MMP-2 counter-2=9;Thrombin cntr=-9
CC(=O)c1c(C)[nH]c(C(=O)CSc2nnc(-c3ccccc3)n2Cc2ccc3c(c2)OCO3)c1C	-4	3	1	i	1	-3	nt	nt	nt
COc1ccc(CC(=O)NC(C)(C)CC(C)=O)cc1OC	6	3	7	i	-5	4	nt	nt	nt
